Key:
MV4-11 = experiment: Antiproliferative activity against human MV4-11 cells harboring FLT3 […] mutant assessed as cell viability after 48 hrs by Cell titer Glo assay; type: functional; conditions: MV4-11, 48 h
[1] = Antiproliferative activity against mouse BA/F3 cells harboring JAK2 V617F mutation assessed as cell viability after 48 hrs by Cell titer Glo assay; type: functional; conditions: BaF3, 48 h
[2] = biological target: Non-receptor tyrosine-protein kinase TYK2 (Homo sapiens, UniProt P29597); experiment: Inhibition of recombinant TYK2
[3] = biological target: T1, Tyrosine-protein kinase JAK3 (Homo sapiens, UniProt P52333); experiment: Inhibition of recombinant JAK3 using Poly (Glu,Ala,Tyr) as substrate after 2 hrs by luminescence assay
T1 sequence (P52333 whole entry): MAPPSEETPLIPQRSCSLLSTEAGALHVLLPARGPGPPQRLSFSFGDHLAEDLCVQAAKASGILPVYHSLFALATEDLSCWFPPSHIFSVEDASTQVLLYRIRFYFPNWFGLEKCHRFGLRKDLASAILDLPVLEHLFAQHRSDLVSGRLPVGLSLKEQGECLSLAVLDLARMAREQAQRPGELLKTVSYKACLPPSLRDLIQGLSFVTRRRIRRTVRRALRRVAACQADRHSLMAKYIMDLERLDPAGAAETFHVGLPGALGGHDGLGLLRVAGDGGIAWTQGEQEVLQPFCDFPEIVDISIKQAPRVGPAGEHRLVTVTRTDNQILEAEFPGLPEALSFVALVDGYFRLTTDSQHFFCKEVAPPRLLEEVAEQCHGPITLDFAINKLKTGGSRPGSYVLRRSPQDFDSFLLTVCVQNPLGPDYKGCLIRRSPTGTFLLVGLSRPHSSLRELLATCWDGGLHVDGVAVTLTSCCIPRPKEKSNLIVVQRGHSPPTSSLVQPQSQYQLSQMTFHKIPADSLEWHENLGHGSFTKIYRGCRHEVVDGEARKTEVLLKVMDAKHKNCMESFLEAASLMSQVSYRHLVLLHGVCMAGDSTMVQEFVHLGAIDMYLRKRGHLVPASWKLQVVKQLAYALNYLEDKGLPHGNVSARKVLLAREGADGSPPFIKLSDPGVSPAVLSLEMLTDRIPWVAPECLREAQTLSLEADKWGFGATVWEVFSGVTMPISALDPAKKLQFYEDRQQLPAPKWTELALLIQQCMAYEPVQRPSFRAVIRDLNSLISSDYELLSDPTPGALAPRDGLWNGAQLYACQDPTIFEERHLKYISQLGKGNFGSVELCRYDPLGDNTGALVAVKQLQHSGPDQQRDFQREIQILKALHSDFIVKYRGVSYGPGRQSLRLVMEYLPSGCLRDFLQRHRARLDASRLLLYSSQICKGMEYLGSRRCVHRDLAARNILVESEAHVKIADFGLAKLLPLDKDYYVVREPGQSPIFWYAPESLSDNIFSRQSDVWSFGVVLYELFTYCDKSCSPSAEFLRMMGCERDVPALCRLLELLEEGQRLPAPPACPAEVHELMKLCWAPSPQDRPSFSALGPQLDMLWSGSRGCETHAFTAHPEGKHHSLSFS

[4] = biological target: Tyrosine-protein kinase JAK1 (Homo sapiens, UniProt P23458); experiment: Inhibition of recombinant JAK1 using Poly (Glu,Ala,Tyr) as substrate after 2 hrs by luminescence assay
In short: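 Luciferase-coupled ATP-depletion luminescence assay in 50 mM Hepes pH 7.5 with MgCl₂, MnCl₂, BGP, DTT and orthovanadate, 2 h at room temperature. Conditions per target: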

[5] = biological target: Tyrosine-protein kinase JAK2 (Homo sapiens, UniProt O60674); experiment: Inhibition of recombinant JAK2 using Poly (Glu,Ala,Tyr) as substrate after 2 hrs by luminescence assay
[6] = biological target: Cyclin-dependent kinase 2/cyclin A (Homo sapiens, UniProt P24941); experiment: Inhibition of recombinant CDK2/Cyclin A using RbinG as substrate after 2 hrs by luminescence assay; type: protein-complex assay
Cytochrome P450 2D6 = Cytochrome P450 2D6 (Homo sapiens, UniProt P10635)
Cytochrome P450 3A4 = Cytochrome P450 3A4 (Homo sapiens, UniProt P08684)
in vitro [7] = conditions: mouse, liver microsomes
in vitro [8] = conditions: human, liver microsomes
in vitro [9] = conditions: PAMPA
physchem = conditions: phosphate buffer saline, pH 7
[10] = biological target: T2, Receptor-type tyrosine-protein kinase FLT3 (Homo sapiens, UniProt P36888); experiment: Inhibition of recombinant FLT3 using Poly (Glu,Tyr) as substrate after 2 hrs by luminescence assay
T2 sequence (P36888 whole entry): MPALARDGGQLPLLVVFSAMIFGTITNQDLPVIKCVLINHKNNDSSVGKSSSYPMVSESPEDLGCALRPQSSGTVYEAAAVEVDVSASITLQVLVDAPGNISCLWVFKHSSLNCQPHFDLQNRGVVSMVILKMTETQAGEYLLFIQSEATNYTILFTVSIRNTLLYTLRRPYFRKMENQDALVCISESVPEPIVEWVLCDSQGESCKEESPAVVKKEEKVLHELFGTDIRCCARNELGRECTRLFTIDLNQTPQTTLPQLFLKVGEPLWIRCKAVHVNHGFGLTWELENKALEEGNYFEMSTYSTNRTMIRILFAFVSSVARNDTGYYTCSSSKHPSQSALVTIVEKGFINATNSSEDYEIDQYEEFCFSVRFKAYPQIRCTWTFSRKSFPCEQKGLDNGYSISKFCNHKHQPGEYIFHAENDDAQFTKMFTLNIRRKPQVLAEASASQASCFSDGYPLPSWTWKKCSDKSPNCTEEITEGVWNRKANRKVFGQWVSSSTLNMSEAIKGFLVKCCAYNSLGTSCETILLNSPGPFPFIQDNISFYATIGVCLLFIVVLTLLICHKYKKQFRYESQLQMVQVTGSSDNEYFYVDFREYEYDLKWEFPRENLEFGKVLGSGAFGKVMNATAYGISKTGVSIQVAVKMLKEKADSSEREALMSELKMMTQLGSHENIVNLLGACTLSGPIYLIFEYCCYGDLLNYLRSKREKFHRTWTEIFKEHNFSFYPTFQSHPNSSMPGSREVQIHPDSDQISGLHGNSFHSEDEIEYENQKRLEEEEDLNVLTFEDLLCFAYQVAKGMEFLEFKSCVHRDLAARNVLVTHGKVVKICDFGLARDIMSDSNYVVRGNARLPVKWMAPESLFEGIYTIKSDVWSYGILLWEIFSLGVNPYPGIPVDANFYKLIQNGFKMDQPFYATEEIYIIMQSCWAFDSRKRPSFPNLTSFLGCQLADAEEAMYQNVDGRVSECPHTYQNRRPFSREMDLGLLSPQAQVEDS

Chain of Non-receptor tyrosine-protein kinase TYK2 (P29597 whole entry): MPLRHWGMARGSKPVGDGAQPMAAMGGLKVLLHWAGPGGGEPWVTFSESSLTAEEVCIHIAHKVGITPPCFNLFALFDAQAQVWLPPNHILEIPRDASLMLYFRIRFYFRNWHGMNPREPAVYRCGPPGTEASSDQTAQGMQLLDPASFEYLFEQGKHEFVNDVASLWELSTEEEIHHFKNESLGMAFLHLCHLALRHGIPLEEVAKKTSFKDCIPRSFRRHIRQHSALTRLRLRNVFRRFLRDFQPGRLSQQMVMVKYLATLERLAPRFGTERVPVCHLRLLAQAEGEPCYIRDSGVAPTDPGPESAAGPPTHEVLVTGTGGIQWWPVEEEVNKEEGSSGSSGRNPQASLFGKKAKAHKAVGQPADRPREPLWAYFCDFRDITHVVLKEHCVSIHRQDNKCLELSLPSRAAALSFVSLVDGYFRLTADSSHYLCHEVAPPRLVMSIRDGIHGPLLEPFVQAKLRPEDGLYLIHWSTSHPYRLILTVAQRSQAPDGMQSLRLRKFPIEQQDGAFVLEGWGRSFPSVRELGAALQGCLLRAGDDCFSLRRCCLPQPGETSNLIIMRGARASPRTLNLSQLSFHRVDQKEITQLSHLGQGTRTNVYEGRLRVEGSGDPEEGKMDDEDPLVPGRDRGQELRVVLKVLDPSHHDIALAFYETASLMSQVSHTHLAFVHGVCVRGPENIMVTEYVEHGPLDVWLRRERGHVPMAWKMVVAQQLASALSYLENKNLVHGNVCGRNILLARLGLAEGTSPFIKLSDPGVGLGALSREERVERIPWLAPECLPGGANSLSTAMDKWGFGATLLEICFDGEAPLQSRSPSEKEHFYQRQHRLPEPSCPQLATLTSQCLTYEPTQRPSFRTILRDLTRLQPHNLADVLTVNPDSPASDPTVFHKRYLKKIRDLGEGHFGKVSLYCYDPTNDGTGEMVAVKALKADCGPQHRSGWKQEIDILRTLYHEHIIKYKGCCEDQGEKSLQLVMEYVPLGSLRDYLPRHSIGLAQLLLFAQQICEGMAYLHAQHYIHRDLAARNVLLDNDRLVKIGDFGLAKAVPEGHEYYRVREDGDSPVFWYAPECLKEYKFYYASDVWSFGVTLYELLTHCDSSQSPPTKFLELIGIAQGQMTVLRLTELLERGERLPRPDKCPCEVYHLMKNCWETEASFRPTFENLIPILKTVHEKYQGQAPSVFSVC
Chain of Cytochrome P450 2D6 (P10635 whole entry): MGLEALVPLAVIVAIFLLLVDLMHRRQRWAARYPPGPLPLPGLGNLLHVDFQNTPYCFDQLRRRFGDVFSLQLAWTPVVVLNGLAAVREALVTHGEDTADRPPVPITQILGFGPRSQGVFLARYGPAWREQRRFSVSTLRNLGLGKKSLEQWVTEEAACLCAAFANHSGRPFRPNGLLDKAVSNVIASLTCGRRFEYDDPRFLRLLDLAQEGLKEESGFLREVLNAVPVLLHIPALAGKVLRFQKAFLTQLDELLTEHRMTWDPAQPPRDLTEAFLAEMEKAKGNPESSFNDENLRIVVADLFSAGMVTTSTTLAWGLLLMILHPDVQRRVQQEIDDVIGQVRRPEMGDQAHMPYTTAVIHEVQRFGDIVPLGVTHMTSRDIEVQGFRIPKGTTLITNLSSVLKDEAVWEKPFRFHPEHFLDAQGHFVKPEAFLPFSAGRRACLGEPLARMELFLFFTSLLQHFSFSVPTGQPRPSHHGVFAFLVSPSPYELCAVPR
Chain of Tyrosine-protein kinase JAK2 (O60674 whole entry): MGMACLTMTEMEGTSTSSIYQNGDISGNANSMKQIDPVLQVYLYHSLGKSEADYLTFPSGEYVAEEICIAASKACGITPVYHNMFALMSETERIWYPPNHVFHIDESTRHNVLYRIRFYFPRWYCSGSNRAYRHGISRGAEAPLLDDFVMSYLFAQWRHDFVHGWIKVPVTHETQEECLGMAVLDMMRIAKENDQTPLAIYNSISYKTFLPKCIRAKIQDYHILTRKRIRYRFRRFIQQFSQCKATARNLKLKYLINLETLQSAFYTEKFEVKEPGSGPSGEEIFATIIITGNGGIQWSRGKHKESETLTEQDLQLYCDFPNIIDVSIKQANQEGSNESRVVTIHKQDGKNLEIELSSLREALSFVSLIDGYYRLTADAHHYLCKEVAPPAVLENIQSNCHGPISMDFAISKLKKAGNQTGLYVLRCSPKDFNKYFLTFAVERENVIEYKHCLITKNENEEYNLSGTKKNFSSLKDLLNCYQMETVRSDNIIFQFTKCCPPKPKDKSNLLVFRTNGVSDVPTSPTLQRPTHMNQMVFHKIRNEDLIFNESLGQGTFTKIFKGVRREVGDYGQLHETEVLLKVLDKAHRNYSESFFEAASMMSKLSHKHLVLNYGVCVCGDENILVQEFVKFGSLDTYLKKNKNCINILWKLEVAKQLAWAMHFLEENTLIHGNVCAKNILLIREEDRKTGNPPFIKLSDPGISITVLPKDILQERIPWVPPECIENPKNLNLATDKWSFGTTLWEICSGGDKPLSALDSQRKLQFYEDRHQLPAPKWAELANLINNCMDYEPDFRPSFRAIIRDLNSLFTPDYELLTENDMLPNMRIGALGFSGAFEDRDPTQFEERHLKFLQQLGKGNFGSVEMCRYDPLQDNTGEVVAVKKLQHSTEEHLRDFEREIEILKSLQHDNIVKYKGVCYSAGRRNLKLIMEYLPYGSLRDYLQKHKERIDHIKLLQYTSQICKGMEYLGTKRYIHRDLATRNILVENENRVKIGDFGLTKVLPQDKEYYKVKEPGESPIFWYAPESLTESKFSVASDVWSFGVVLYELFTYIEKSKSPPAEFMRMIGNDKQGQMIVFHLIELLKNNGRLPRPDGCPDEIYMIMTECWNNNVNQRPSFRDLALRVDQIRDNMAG
Chain of Cytochrome P450 3A4 (P08684 whole entry): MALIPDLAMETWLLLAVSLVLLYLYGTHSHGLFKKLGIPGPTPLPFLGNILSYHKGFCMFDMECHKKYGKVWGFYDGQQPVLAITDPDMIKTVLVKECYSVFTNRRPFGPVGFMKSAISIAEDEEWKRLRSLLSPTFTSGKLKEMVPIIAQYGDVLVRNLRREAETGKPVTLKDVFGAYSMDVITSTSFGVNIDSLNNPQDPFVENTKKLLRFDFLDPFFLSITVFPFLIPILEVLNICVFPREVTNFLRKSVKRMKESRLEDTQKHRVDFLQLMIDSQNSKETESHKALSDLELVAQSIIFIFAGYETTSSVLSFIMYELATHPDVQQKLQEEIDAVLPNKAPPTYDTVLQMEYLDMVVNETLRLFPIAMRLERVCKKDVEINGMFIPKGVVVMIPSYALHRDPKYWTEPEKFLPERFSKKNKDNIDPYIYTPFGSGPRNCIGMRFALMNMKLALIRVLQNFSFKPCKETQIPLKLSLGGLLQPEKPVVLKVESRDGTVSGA
Chain of Tyrosine-protein kinase JAK1 (P23458 whole entry): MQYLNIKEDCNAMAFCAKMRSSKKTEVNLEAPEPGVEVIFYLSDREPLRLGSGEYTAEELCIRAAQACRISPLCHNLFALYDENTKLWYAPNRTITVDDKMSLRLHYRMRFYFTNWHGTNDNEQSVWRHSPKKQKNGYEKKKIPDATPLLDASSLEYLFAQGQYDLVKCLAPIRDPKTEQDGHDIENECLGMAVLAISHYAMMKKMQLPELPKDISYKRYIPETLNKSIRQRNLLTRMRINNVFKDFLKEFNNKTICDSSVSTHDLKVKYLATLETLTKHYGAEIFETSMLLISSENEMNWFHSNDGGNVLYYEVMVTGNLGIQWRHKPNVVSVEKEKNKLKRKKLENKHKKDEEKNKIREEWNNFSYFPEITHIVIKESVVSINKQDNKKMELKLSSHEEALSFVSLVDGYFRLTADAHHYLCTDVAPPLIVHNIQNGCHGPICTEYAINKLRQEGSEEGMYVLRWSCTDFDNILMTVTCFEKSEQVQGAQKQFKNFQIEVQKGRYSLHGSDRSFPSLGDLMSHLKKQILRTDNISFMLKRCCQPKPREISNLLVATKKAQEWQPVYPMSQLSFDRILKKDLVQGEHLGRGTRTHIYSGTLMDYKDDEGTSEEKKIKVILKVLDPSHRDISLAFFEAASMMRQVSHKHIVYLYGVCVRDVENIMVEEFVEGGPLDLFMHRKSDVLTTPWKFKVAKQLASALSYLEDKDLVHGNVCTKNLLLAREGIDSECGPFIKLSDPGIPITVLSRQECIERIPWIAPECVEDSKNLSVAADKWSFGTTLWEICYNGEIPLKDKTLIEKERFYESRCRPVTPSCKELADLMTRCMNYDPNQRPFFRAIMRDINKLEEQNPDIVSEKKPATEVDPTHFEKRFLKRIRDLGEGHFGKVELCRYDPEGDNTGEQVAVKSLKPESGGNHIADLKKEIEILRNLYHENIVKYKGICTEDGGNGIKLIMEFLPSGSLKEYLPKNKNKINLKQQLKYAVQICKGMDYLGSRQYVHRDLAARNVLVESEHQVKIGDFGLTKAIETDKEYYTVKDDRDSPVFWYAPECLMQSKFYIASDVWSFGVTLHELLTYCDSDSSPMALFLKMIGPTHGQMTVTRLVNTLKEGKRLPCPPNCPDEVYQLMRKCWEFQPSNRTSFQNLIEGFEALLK

SMILES	GI50 (MV4-11) [µM]	GI50 [1] [µM]	IC50 [2] [µM]	IC50 [3] [µM]	IC50 [4] [µM]	IC50 [5] [µM]	IC50 [6] [µM]	IC50 (Cytochrome P450 2D6) [µM]	IC50 (Cytochrome P450 3A4) [µM]	half-life at 5 µM (in vitro [7]) [min]	half-life at 5 µM (in vitro [8]) [min]	Papp at 5 h, 1 µM (in vitro [9]) [nm/s]	solubility (physchem) [mg/mL]	IC50 [10] [µM]
COc1ccc2cc1COCC=CCOCc1cc(ccc1OCCN1CCCC1)Nc1nccc-2n1 (mixture of isomers)	0.085	0.1	0.18	0.89	> 10	0.019	> 10	> 10	> 10	29	> 60	101	0.0608	0.092
CCN(CC)CCOc1ccc2cc1COCC=CCOCc1cccc(c1)-c1ccnc(n1)N2 (mixture of isomers)	0.037	0.15	0.079	0.62	3.5	0.024	4.7	> 10	2.8	16	44	158	0.147	0.029
C1=CCOCc2cc(ccc2OCCN2CCCCC2)Nc2nccc(n2)-c2cccc(c2)COC1 (mixture of isomers)		0.16	0.084	0.75	0.95	0.015	2.7	> 10	0.37	11	> 60	39.3		0.026
Cc1cnc2nc1-c1cccc(c1)COCC=CCOCc1cc(ccc1OCCN1CCCC1)N2	0.051	0.18	0.057	0.089	1	0.007				40	> 60			0.019

Source: ChEMBL document CHEMBL2176955, “Discovery of the macrocycle 11-(2-pyrrolidin-1-yl-ethoxy)-14,19-dioxa-5,7,26-triaza-tetracyclo[19.3.1.1(2,6).1(8,12)]heptacosa-1(25),2(26),3,5,8,10,12(27),16,21,23-decaene (SB1518), a potent Janus kinase 2/fms-like tyrosine kinase-3 (JAK2/FLT3) inhibitor for the treatment of myelofibrosis and …” (J Med Chem, 2011)
